From PubChem
This is a sample that favours compounds with a hit; in the whole collection about 3.5% have one here.
MrgX1 PAM = positive allosteric modulators of MrgX1, primary screen, HEK293 cells, Fluo-4 calcium flux | 310,000 compounds, 0.63% hits | B-score at 10 µM | Mas-related G-protein coupled receptor member X1 (Homo sapiens), Q96LB2 | AID 588675, 2011 | FDSS; stronger effect = higher value;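 active = plate-corrected calcium response at least 3 library SD above typical, normal starting fluorescence, not activating the receptor alone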;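 also: compound read alongside a low EC10 to EC30 dose of BAM8-22 agonist; peak minus trough fluorescence over baseline measured at the second addition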
Target sequence (Q96LB2 whole entry, looked up): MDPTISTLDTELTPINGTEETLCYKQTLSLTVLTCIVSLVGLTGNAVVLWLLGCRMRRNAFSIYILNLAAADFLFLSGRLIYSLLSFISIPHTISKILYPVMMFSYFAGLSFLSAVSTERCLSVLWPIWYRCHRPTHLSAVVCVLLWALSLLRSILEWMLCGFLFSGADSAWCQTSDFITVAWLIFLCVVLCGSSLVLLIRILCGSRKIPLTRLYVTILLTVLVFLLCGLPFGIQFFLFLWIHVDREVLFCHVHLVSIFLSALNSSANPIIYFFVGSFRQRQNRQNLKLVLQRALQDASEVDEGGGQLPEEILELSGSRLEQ
MrgX1 ag = agonists of human MrgX1 receptor, primary screen, HEK293 cells, Fluo-4 calcium flux; Fluo-4 calcium fluorescence, agonist mode; stronger effect = higher value; Mas-related G-protein coupled receptor member X1 (Homo sapiens), Q96LB2; B-score at 10 µM; AID 588627, 2011; 310,000 compounds, 0.44% hits;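 active = calcium response B-score plate-corrected fluorescence ratio at least 3 library SD, with starting fluorescence B-score inside 5 SD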
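Material: HEK293 cells stably expressing human MrgX1 receptor | Quantity: 15,000 cells per well | Times: Cells plated overnight, dye loaded 0.5 h 37 °C, 0.5 h room temperature | Measured by: Kinetic Fluo-4 NW fluorescence of intracellular calcium | Control set: Positive and negative controls per plate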
RGS4 act = RGS4 potentiators or activators, primary screen, cell-based, HEK293 M3R inducible RGS4, calcium flux | 310,000 compounds, 0.92% hits | carbachol calcium flux Fluo4; stronger effect = lower value | B-score at 10 µM | AID 463111, 2010;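 active = B-score of the integrated calcium signal more than 4 SD below the library mean, with starting fluorescence not abnormally high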;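 also: negative B-score means reduced calcium response which marks RGS4 activation or potentiation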
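Reagent: ECmax carbachol challenge; Test system: M3R-expressing HEK293 line, RGS4 induced by doxycycline; Schedule: overnight RGS4 induction, 30 min dye load 37 °C, 20 min compound RT; Detection: calcium dye Fluo4 fluorescence; Read-out: Agonist-evoked peak-minus-minimum fluorescence over baseline, integrated ratio, B score.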
RGS4 block = RGS4 inhibitors, primary screen, cell-based, HEK293 M3R inducible RGS4, calcium flux; B-score at 10 µM; Regulator of G-protein signaling 4 (Homo sapiens), P49798; Fluo-4 calcium flux; stronger effect = higher value; triggered by carbachol at its EC20; 310,000 compounds, 0.45% hits;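 active = B-score, a plate-corrected calcium signal, over three deviations above library mean, with baseline fluorescence within five deviations of library mean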;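 also: RGS4 expression induced by doxycycline in cells with stable M3 receptor; B-score is computed from the integrated fluorescence ratio over baseline after carbachol; higher B-score means a larger calcium signal and so more RGS4 inhibition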
Target sequence (P49798 whole entry, looked up): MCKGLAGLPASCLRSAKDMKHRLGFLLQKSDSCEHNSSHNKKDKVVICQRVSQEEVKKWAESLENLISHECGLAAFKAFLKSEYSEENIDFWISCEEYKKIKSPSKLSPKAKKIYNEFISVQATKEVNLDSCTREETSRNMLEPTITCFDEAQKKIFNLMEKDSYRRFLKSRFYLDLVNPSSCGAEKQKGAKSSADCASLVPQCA
MrgX1 antagonist = antagonists of human MrgX1 receptor, primary screen, HEK293 cells, Fluo-4 calcium flux; Mas-related G-protein coupled receptor member X1 (Homo sapiens), Q96LB2; B-score at 10 µM; AID 588676, 2011; BAM8-22 antagonism; stronger effect = lower value; 310,000 compounds, 1.3% hits;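 active = calcium-response B-score plate-corrected more than 3 library SD below zero, starting fluorescence within 5 deviations, no agonist response on first addition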;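 also: peak minus trough fluorescence over baseline after final BAM8-22 challenge near maximal dose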
MrgX1 ant reconf = MrgX1 receptor antagonists, duplicate retest, confirmation, HEK293 cells, Fluo-4 calcium flux; BAM8-22 calcium flux; stronger effect = lower value; 2,300 compounds, 19% hits; remaining BAM8-22 calcium response % of control (stronger effect = lower value), % at 10 µM; shares compounds with MrgX1 antagonist;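 active = remaining agonist calcium response no higher than 100% minus 3 SD of agonist-only control wells, with starting fluorescence near control levels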;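 also: agonist BAM8-22 given at a near maximal EC90 to ECmax level; peak minus minimum fluorescence divided by baseline after agonist addition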
HEK293 Ca flux = nonspecific calcium signal in parental HEK293, confirmation, counter-screen for MrgX1 antagonist project, parental HEK293 cells, Fluo-4 calcium flux. fluorescence ratio F(max-min)/F0 at 10 µM. 4,000 compounds, 2% hits. shares compounds with MrgX1 antagonist. Fluo-4 calcium fluorescence, FDSS;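 active = duplicate-averaged calcium fluorescence ratio at least three times the standard deviation of buffer wells, a nonspecific response in parental cells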
HEK293 Ca counter = calcium response in parental HEK293 cells, primary screen, counter-screen for MrgX1 allosteric activator project, cell-based, Fluo-4 calcium flux, duplicate; shares compounds with MrgX1 antagonist; 4,000 compounds, 0.4% hits; fluorescence ratio F(max-min)/F0 at 10 µM; Fluo-4 fluorescence ratio; stronger effect = higher value;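 active = calcium fluorescence ratio, averaged over duplicates, at least 3 SD of the buffer-well ratio, meaning a nonspecific response in receptor-free cells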;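 also: untransfected parental HEK293 lacking MrgX1 used as counterscreen for MrgX1 allosteric activators; fluorescence change taken during the second addition on a kinetic imager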
HEK293 Ca cntr2 = calcium response in parental HEK293 cells, primary screen, counter-screen for MrgX1 agonist project, cell-based, Fluo-4 calcium flux, duplicate, agonist mode; shares compounds with MrgX1 antagonist; Fluo-4 calcium fluorescence (FDSS); stronger effect = higher value; fluorescence ratio F(max-min)/F0 at 10 µM; 4,000 compounds, 8.7% hits;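 active = calcium fluorescence ratio at least three times the spread of buffer wells, meaning a non-specific response in parental cells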
An asterisk follows results filed as active; i = inactive; x = no result shown.

SMILES | MrgX1 PAM | MrgX1 ag | RGS4 act | RGS4 block | MrgX1 antagonist | MrgX1 ant reconf | HEK293 Ca flux | HEK293 Ca counter | HEK293 Ca cntr2
CC1CCN(CCCNC(=O)c2ccc(Cn3c(=S)[nH]c4ccc(Br)cc4c3=O)cc2)CC1 | i | i | i | i | i | x | x | x | x
Cc1ccc(NC(=O)CCNS(=O)(=O)c2ccccc2)cc1S(=O)(=O)N1CCOCC1 | i | i | i | i | -6.67* | i | i | i | i
O=C(Nc1ccccc1)Nc1cccc(C(F)(F)F)c1 | i | i | i | i | -5.24* | 84.2%* | i | i | i
Cc1cc(C)c(C#N)c(SCC(=O)Nc2ccc3c(c2)OCO3)n1 | i | i | i | i | -6.95* | i | i | i | i
FC(F)(F)c1cccc(NC(=S)NCc2ccccc2)c1 | i | i | i | i | -5.36* | i | i | i | 57.7*
N#CCSc1nnc(Cc2ccc3c(c2)OCO3)o1 | i | i | i | i | -5.38* | i | i | i | i
COc1cc(C(F)(F)F)ccc1C(=O)NCCc1ccco1 | i | i | i | i | i | x | x | x | x
CC(=O)c1cccc(NC(=O)Oc2ccccc2)c1 | i | i | i | i | -7.77* | i | i | i | i
Cc1ccc(S(=O)(=O)C2CS(=O)(=O)CC2O)cc1 (stereo not drawn) | i | i | i | i | i | x | x | x | x
CC(=O)COc1ncnc2c(Cl)cc(Cl)cc12 | i | i | i | i | -4.93* | i | i | i | i
COc1cccc(C(=O)Nc2cccnc2)c1 | i | i | i | i | -4.97* | i | i | i | i
COc1ccc(OC)c2sc(NC(=O)c3ccc(Cl)s3)nc12 | i | i | i | i | -5.04* | i | i | i | i
O=C(NNC(=O)C1CCCCC1)c1ccncc1 | i | i | i | i | i | x | x | x | x
c1ccn2c(Cc3nnc4ccccn34)nnc2c1 | i | i | i | i | -5.54* | i | i | i | i
Cc1[nH]nc(SCC(=O)Nc2ccc(C#N)cc2)c1[N+](=O)[O-] | i | i | i | i | i | x | x | x | x
Cc1ccc(S(=O)(=O)Nc2cccc(-c3ccc(N4CCCCCC4)nn3)c2)cc1 | i | i | i | i | i | x | x | x | x
O=C(c1ccco1)[C@@H]1[C@@H]2C(=O)N(c3ccccc3)C(=O)[C@@H]2C2c3ccccc3C=CN21 (stereo partly drawn) | i | i | i | i | i | x | x | x | x
COc1ccc(NC(=O)c2nc(C)n(-c3ccc([N+](=O)[O-])cc3)n2)cc1 | i | i | i | i | i | x | x | x | x
COc1ccc(NC(=O)CNC(=O)Cc2ccccc2)cc1 | i | i | i | i | i | x | x | x | x
Cc1cc(-c2nnc3n2CCCCC3)c(C)n1-c1ccccc1 | i | i | i | i | -4.68* | i | i | i | i
COc1cccc(C(=O)c2c[nH]c(C(=O)NCc3cccs3)c2)c1 | i | i | i | i | -7.82* | i | i | i | i
O=S(=O)(Nc1ccc2c(c1)nc1n2CCN(Cc2ccccc2)C1)c1ccccc1 | i | i | i | i | i | x | x | x | x
CC(C)(C)SCCNC(=O)CSc1ccccc1 | i | i | i | i | -5.04* | 83.7%* | i | i | i
COc1cc(/C=C2\SC(=S)N(NC(=O)c3ccccc3OC)C2=O)ccc1O | i | i | i | i | i | x | x | x | x
Cn1c(SCc2ccc(C#N)cc2)nnc1-c1cccc(Cl)c1 | i | i | i | i | -4.7* | i | i | i | i
SMILES | MrgX1 PAM | MrgX1 ag | RGS4 act | RGS4 block | MrgX1 antagonist | MrgX1 ant reconf | HEK293 Ca flux | HEK293 Ca counter | HEK293 Ca cntr2
Cc1cccc2sc(NC(=O)c3ccc(Cl)s3)nc12 | i | i | i | i | -7.13* | i | i | i | i
CCN(CC)S(=O)(=O)c1cccc(-c2nnc(SCC(N)=O)n2C)c1 | i | i | i | i | -6.71* | 84.5%* | i | i | i
COc1ccc(CNCCC(c2ccc(OC(C)C)cc2)C(C)C)cc1OC (stereo not drawn) | i | i | i | i | i | x | x | x | x
Oc1ccc(Br)cc1-c1ccnn1-c1ccccc1 | i | i | i | i | i | x | x | x | x
Cn1c(SCC(=O)Nc2ccc3c(c2)OCCO3)nnc1-c1ccco1 | i | i | i | i | -4.85* | i | i | i | i
O=C(Cn1c(C(F)(F)F)nc2ccccc21)Nc1ccccc1N1CCOCC1 | i | i | i | i | -9.34* | i | i | i | i
COc1ccc(OC)c(C(C)NC(=O)Nc2cccc(C(C)=O)c2)c1 (stereo not drawn) | i | i | i | i | -10.2* | i | i | i | i
O=C(CC1(CC2=NS(=O)(=O)c3ccccc3N2)CCCC1)NCCc1ccccc1 | i | i | i | i | i | x | x | x | x
Oc1c(C=Nc2cccnc2)sc2ccccc12 | i | i | i | i | -4.92* | i | i | i | i
O=C(OCCOCCN=C1NS(=O)(=O)c2ccccc21)c1ccccc1 | i | i | i | i | i | x | x | x | x
Fc1ccccc1-c1n[nH]c(=S)n1CC1CCCO1 (stereo not drawn) | i | i | i | i | -6.31* | i | i | i | i
